Each structure is given as a SMILES string. “Also recorded” adds a separate entry of the source. Read-outs that look alike come from different tables or passages of the source.

What is called EC50 is the concentration that produces a half-maximal response. For orientation: IC50 means the midpoint of a concentration-inhibition curve.

One series deals with hER. The following applies: read-out: EC50, hER agonist; cited from earlier work.
In series [1] the target is alligator estrogen receptor alpha (aERα) (Alligator mississippiensis, UniProt Q765N7). In words: Cell-free competitive binding assay with baculovirus-expressed recombinant aERα. The following applies: for Binding classification for aERα: non-binder <50% E2 displaced, equivocal binder 50% or greater but <80%; for RBA, Alligator: IC50 of 17β-estradiol / IC50 of compound × 100; for Binder class, Alligator: aERα, displacement of [3H]E2 at highest soluble concentration; for E2 displaced from aERα: maximum displacement of radiolabeled E2. Also noted: species or system American alligator (Alligator mississippiensis). For orientation: Loss of bound radioactivity is the signal in a displacement assay; it reports binding, not function.

Series [2] addresses T1, human estrogen receptor alpha (hERα) (Homo sapiens, UniProt P03372).
T1 sequence (P03372 1-595): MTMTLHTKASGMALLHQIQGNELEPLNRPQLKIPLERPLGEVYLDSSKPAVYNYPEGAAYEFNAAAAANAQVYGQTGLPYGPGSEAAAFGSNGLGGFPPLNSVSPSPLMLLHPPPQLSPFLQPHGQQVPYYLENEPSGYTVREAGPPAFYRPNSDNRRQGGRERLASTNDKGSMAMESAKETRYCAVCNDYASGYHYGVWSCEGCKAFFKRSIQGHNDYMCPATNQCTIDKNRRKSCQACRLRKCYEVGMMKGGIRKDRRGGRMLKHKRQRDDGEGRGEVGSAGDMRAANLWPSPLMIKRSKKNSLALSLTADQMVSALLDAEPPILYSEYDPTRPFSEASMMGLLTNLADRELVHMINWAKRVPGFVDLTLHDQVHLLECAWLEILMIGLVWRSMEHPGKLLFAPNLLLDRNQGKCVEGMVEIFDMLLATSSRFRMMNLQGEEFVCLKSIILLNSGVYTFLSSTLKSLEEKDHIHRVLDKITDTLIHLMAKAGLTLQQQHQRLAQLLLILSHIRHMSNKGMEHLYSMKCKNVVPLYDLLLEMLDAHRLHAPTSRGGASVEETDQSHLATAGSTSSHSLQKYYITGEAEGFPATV
In words: Cell-free competitive binding assay with baculovirus-expressed recombinant hERα. The following applies: for Binding classification for hERα: non-binder <50% E2 displaced, equivocal binder 50% or greater but <80%; for RBA, Human: IC50 of 17β-estradiol / IC50 of compound × 100; for Binder class, Human: hERα, displacement of [3H]E2 at highest soluble concentration; for E2 displaced from hERα: maximum displacement of radiolabeled E2.

The test system of series [3] is alligator estrogen receptor (aER) derived from adult female alligator oviductal tissue. The following applies: cited from earlier work.
The test system of another series is alligator embryos. The following applies: cited from earlier work.
Series [4] concerns human estrogen receptor (hER). The following applies: cited from earlier work.
Another series has as its system human MCF-7 cells. The following applies: proliferation of human MCF-7 cells; cited from earlier work.
The test system of a further series is endogenous hERα and hERβ. In words: T47D-KBluc transactivation assay. It counts as cell-based, human. The procedure, abridged:
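Stably transfected T47D reporter line (endogenous ERα/ERβ, 3×-ERE-TATA-Luc) was plated at 10,000 cells/well and dosed after overnight culture for 24 h. […] After PBS rinse and lysis, luciferase RLU was read with D-luciferin and converted to log fold induction. One-way ANOVA was applied. There were two independent experiments, four wells per treatment.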

The subject of a further series is aERα. In words: CV1 transactivation assay with exogenous aERα. It counts as cell-based, American alligator (Alligator mississippiensis).
Another series has as its system T47D-KBluc cells. Briefly: Cytotoxicity observed in the T47D-KBluc assay. The following applies: 30 μM. The format is cell-based, human.
A further series has as its target hERα (Homo sapiens, UniProt P03372). In words: CV1 transactivation assay with exogenous hERα. It counts as cell-based.
The next series deals with CV1 cells. Briefly: Cell distress observed in the CV1 transactivation assay. It counts as cell-based, monkey. The following applies: 30 μM.

With `OC(c1ccc(Cl)cc1)(c1ccccc1Cl)C(Cl)(Cl)Cl` (racemic) [racemic (±) o,p′-dicofol, o,p′-dicofol], in the series with hER, the EC50 was 4200 nM.
As for `OC(c1ccc(Cl)cc1)(c1ccccc1Cl)C(Cl)(Cl)Cl` (single isomer, unassigned; (-)) [(−) o,p′-dicofol, o,p′-dicofol], the concentration for a half-maximal effect (EC50) in the series with hER is 510 nM.
Turning to `CCNc1nc(Cl)nc(NC(C)C)n1` [Atrazine], in series [1] (at concentrations up to 100 μM), the “Binding to aERα” value is “not able to bind”. Further, in series [1], the “Binding classification for aERα” value is given as “not able to bind; also recorded: non-binders”. Further, the “Binding to hERα” value in series [2] (at concentrations up to 100 μM) is reported as “not able to bind”. In addition, in series [2], the “Binding classification for hERα” value was “not able to bind; also recorded: non-binders”. Also, the “Binding to oviduct-derived aER” value in series [3] is recorded as “able to bind”. The Sex reversal entry in the series with alligator embryos (33°C, stage 21, single topical egg exposure to 0.14, 1.40, or 14.0 ppm) is on record as “no sex reversal at any concentration”. Also, in the series with alligator embryos (in ovo exposure), the Gonadal aromatase activity result is recorded as “did alter gonadal aromatase activity” and the “Plasma E2 concentrations” value is “not plasma E2 concentrations”. The “Binding to hER” value in series [4] is “do not bind”. Besides, in the series with human MCF-7 cells, the “Activity in the E-screen assay” value is “inactive”.
As to `CC(C)(c1ccc(O)cc1)c1ccc(O)cc1` [Bisphenol A, reference compound], in series [1], the IC50 was 1070 nM and the “RBA, Alligator” value was found to be 0.07. Further, the “RBA, Human” value in series [2] was found to be 0.05.
Take `CCNc1nc(Cl)nc(NC(C)(C)C#N)n1` [Cyanazine, cyanazine]: in [1], the “Binder class, Alligator” value is “NB (Non-binder: displaced less than 50% 17b-estradiol at the highest soluble concentration.)”. Also, the “Activity in the E-screen assay” value in the series with human MCF-7 cells is “inactive”.
With `C[C@]12CC[C@@H]3c4ccc(O)cc4C[C@@H](CCCCCCCCC[S+]([O-])CCCC(F)(F)C(F)(F)F)[C@H]3[C@@H]1CC[C@@H]2O` (some centres unmarked) [ICI, ICI 182,780, reference compound], the “Effect of ICI on E2-elicited transactivation” value in the series with endogenous hERα and hERβ (1 μM ICI + 30 pM E2, data not shown) is listed as “reversed”. Further, in the series on aERα (1 μM ICI + 10 nM E2, data not shown), the “Effect of ICI on E2-elicited transcriptional activation” value is “ablated”.
Regarding `CCc1cccc(CC)c1N(COC)C(=O)CCl` [alachlor], in series [3], the “Binding to oviduct-derived aER” value was “able to bind”. The “Binding to hER” value in [4] was “do not bind”. Further, in the series on human MCF-7 cells, the “Activity in the E-screen assay” value is “inactive”.
`ClC1=C(Cl)C2(Cl)C3C(Cl)C(Cl)CC3C1(Cl)C2(Cl)Cl` (centres unmarked) [chlordane]: in series [3], the “Binding to oviduct-derived aER” value was “able to bind”. Moreover, the “Activity in the E-screen assay” value in the series with human MCF-7 cells is “inactive”.
Consider `ClC1=C(Cl)[C@]2(Cl)[C@H]3[C@H]([C@H](Cl)C(Cl)[C@@H]3Cl)[C@@]1(Cl)C2(Cl)Cl` (stereo partly drawn) [cis-Nonachlor], for which, in [1], the “RBA, Alligator” value was found to be 0.006 and the “Binder class, Alligator” value is “EB (Equivocal binder: displaced greater than 50%, but less than 80% at the highest soluble concentration.)”. In series [2], the “RBA, Human” value is on record as 0.003 and the “Binder class, Human” value is “EB (Equivocal binder: displaced greater than 50%, but less than 80% at the highest soluble concentration.)”.
As for `ClC1=C(Cl)C2(Cl)C3C(Cl)C=CC3C1(Cl)C2(Cl)Cl` (centres unmarked) [heptachlor], in [3], the “Binding to oviduct-derived aER” value was “able to bind”. Also, the “Activity in the E-screen assay” value in the series with human MCF-7 cells is “inactive”.
For the compound `Cl[C@H]1[C@H](Cl)[C@@H](Cl)[C@@H](Cl)[C@H](Cl)[C@H]1Cl` [lindane], the “Activity in the E-screen assay” value with human MCF-7 cells is “inactive”.
Turning to `ClC(Cl)=C(c1ccc(Cl)cc1)c1ccccc1Cl` [o,p′-DDE, 1-Chloro-2-[2,2-dichloro-1-(4-chlorophenyl)ethenyl]benzene], in series [1], the IC50 was 85100 nM; the “Binder class, Alligator” value is on record as “EB (Equivocal binder: displaced greater than 50%, but less than 80% at the highest soluble concentration.)”; the “Binding classification for aERα” value is “equivocal binders”. Also, in series [2], the IC50 turned out to be 219000 nM; the “RBA, Human” value turned out to be 0.003; the “Binder class, Human” value is “EB (Equivocal binder: displaced greater than 50%, but less than 80% at the highest soluble concentration.)”; the “Binding classification for hERα” value is recorded as “equivocal binders”.
As for `Clc1ccc(C(c2ccccc2Cl)C(Cl)(Cl)Cl)cc1` (centres unmarked) [o,p′-DDT, 1-Chloro-2-[2,2,2-trichloro-1-(4-chlorophenyl)ethyl]benzene], in [1], the IC50 was 977 nM and the “RBA, Alligator” value is recorded as 0.08.
Regarding `Clc1ccc(C(c2ccc(Cl)cc2)C(Cl)Cl)cc1` [p,p′-DDD, 1-Chloro-4-[2,2-dichloro-1-(4-chlorophenyl)ethyl]benzene], in series [1], the “Binder class, Alligator” value is listed as “NB (Non-binder: displaced less than 50% 17b-estradiol at the highest soluble concentration.)” and the “Binding classification for aERα” value is given as “non-binders”. Besides, in [2], the “Binder class, Human” value was “NB (Non-binder: displaced less than 50% 17b-estradiol at the highest soluble concentration.)” and the “Binding classification for hERα” value is “non-binders”.
Turning to `ClC(Cl)=C(c1ccc(Cl)cc1)c1ccc(Cl)cc1` [p,p′-DDE, 1-Chloro-4-[2,2-dichloro-1-(4-chlorophenyl)ethenyl]benzene], in series [1], the “Binder class, Alligator” value is “NB (Non-binder: displaced less than 50% 17b-estradiol at the highest soluble concentration.)”; the “E2 displaced from aERα” value is given as about 28%; the “Binding classification for aERα” value was “non-binders”. Besides, in [2], the “Binder class, Human” value is “NB (Non-binder: displaced less than 50% 17b-estradiol at the highest soluble concentration.)”; the “E2 displaced from hERα” value is on record as about 0%; the “Binding classification for hERα” value is on record as “non-binders”. The Sex ratio result in the series on alligator embryos (100 ppb in ovo, 32°C (mixed sex ratio)) was “slight female sex bias”. Moreover, the “Male to female sex reversal” value in the series on alligator embryos (100 ppb in ovo, 33.5°C) is on record as “no male to female sex reversal”.
Turning to `OC(c1ccc(Cl)cc1)(c1ccc(Cl)cc1)C(Cl)(Cl)Cl` [p,p′-Dicofol, p,p′-dicofol], the EC50 with hER was 1600 nM. Moreover, the “Cytotoxicity (cell detachment, cytopathology)” value with T47D-KBluc cells is reported as “toxic to the cells”. In [1], the “RBA, Alligator” value was found to be 0.02 and the “E2 displaced from aERα” value is listed as 83%. In series [1] (read-out: IC50 for aERα), the IC50 was found to be 4000 nM. Besides, in the series on endogenous hERα and hERβ (T47D-KBluc assay), the “Concentration eliciting maximal transactivation” value was determined as 10 µM. Besides, in the series on endogenous hERα and hERβ (T47D-KBluc cells), the “Transcriptional activation of estrogen-dependent reporter” value is reported as “dose-dependent increase”. Besides, in the series with endogenous hERα and hERβ (read-out: EC50, transcriptional activation through hER, T47D-KBluc cells), the EC50 came out at 1500 nM. Also, in series [2], the “RBA, Human” value was 0.001; the “Binder class, Human” value is “EB (Equivocal binder: displaced greater than 50%, but less than 80% at the highest soluble concentration.)”; the “E2 displaced from hERα” value turned out to be 58%; the “Binding classification for hERα” value is given as “equivocal binder”. For the same compound, the “Concentration eliciting maximal transactivation” value with aERα (CV1 assay, aERα) came out at 10 µM. For the same compound, in the series with aERα (CV1 cells), the “Transcription of estrogen responsive gene with aERα” value is recorded as “induced transcription”. Moreover, the 50% effective concentration (EC50) in the series on aERα (read-out: EC50, transcriptional activation through aERα, CV1 cells, 3x-ERE-TATA-Luc) is 2800 nM. Moreover, the “Concentration eliciting maximal transactivation” value on hERα (CV1 assay, hERα) was determined as 10 µM. Also, the “Transcription of estrogen responsive gene with hERα” value on hERα (CV1 cells) is recorded as “induced transcription”. The “Cell distress (increase in detached cells)” value in the series with CV1 cells is on record as “cell distress”.
As to `ClC1=C(Cl)[C@]2(Cl)[C@H]3[C@H]([C@H](Cl)C(Cl)[C@@H]3Cl)[C@@]1(Cl)C2(Cl)Cl` (stereo partly drawn) [trans-Nonachlor], in [1], the “RBA, Alligator” value was found to be 0.005; the “Binder class, Alligator” value is “EB (Equivocal binder: displaced greater than 50%, but less than 80% at the highest soluble concentration.)”; the “E2 displaced from aERα” value is reported as 68%; the “Binding classification for aERα” value was “equivocal binder”. Besides, in series [2], the “Binder class, Human” value is given as “NB (Non-binder: displaced less than 50% 17b-estradiol at the highest soluble concentration.)”; the “E2 displaced from hERα” value is given as 48%; the “Binding classification for hERα” value is given as “non-binder”.

(Values after PMC2944037 (Environmental toxicology and chemistry / SETAC, 2010).)
